Source: the M2OR odorant receptor database

The compounds below were run against T1, OR5B17 (Homo sapiens) (UniProt Q8NGF7). Conditions: stereoisomer not certain.
T1 sequence (whole entry): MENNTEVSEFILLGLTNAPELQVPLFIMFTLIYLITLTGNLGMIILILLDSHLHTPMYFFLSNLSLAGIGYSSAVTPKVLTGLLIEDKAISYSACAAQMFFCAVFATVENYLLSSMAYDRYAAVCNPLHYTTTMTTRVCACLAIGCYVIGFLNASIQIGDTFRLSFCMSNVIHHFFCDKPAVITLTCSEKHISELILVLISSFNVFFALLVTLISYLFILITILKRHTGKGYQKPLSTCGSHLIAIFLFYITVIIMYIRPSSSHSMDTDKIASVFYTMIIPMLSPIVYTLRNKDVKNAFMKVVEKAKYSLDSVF
Method in brief: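 Values were gathered from published papers (main text and supplementary material), with extra details requested from the original authors when needed, and checked for typos and inconsistencies. Each receptor–molecule pair is called responsive (active) if the original authors judged the measured signal statistically different from baseline, and non-responsive (inactive) otherwise. Assay methods varied by source, often transient mammalian cell-line luciferase assays. Recorded details include cell line, G-protein, co-transfected protein and tags.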

Row | SMILES | odorant receptor agonist call
1 | CC(C)=CCCC(C)CC=O (stereo unspecified) | inactive
2 | CC1=CCC2CC1C2(C)C (stereo unspecified) | inactive
3 | CCCC(C)C(=O)OCC (stereo unspecified) | inactive
4 | COc1ccc(C)cc1 | inactive
5 | Cc1occc(=O)c1OC(=O)C(C)C | inactive
6 | C=CC(C)(CCC=C(C)C)OC(C)=O (stereo unspecified) | inactive
7 | CCC=C(C)C(O)CCCCC (stereo unspecified) | inactive
8 | CCCCC1CCC(=O)O1 (stereo unspecified) | inactive
9 | CCCCCC1C(=O)CCC1CC(=O)OC (stereo unspecified) | inactive
10 | CC(=O)C=CC1=C(C)CCCC1(C)C | inactive
11 | C=CCOC(=O)COCCC(C)C | inactive
12 | CC1CC(C)(c2ccccc2)CO1 (stereo unspecified) | inactive
13 | CC=CC(=O)C1C(C)=CCCC1(C)C (stereo unspecified) | inactive
14 | COC1CC2CC1C1CC(C=O)CC21 (stereo unspecified) | inactive
15 | CC(C)CCCC(C)(C)O | inactive
16 | CC(=O)OCc1ccccc1 | inactive
17 | C=CC(C)(O)CCC=C(C)CCC=C(C)C (stereo unspecified) | inactive
18 | CCC(=O)C=CC1C(C)=CCCC1(C)C (stereo unspecified) | inactive
19 | CCOC(=O)CC1(C)OCCO1 | inactive
20 | CC(C)(C)C1CCCCC1OCCCCO (stereo unspecified) | inactive
21 | CC(C)=CCCC(C)=CCO | inactive
